Source: PubChem BioAssay (several laboratories)
Many of the other results were omitted from the sample, so hits are more common in it than they were.
Lmaj promast = inhibitors of Leishmania major promastigote growth. Leishmania major promastigotes, resazurin fluorescence viability. 200,000 compounds, 9% hits. inhibition, % at 10 µM. AID 1063; in the data active means inhibition above about 50%;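 further: promastigotes grown with compound for 44 hours at 28 °C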
NALP1 inh = inhibitors of NALP1 inflammasome in yeast | S. cerevisiae NALP1/ASC/caspase-1 growth, X-gal OD620, 72 h | inhibition, % at 10 µM | 280,000 compounds, 0.61% hits | AID 2071; in the data active means inhibition mostly above about 24%, no sharp cut-off; inactive means mostly below about 32%
PolyA inhibitor = yeast polyadenylation inhibition; S. cerevisiae SKY197-pL101 polyadenylation reporter, beta-gal luminescence; efflux-impaired pdr1/pdr3 knockout yeast; score 100 = 6 SD above DMSO; 300,000 compounds, 0.02% hits; activity score, % at 12 µM;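 active means lowest replicate activity score at least 50, where 100 means six control SD above control mean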;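 further: yeast exposed to compound for 9 h at 30 °C; higher score means more reporter readthrough which indicates perturbed polyadenylation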
T cruzi repl = blocks replication of Trypanosoma cruzi; T. cruzi beta-gal in NIH3T3, luminescence, 90 h; inhibition, % (concentration not given with the values); 300,000 compounds, 1.4% hits; AID 1885;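 active means mean inhibition across valid replicates above about 55%, limit read from the data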;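 further: signal also drops with host cell toxicity which is not excluded here; higher percent means less beta-gal luminescence so fewer parasites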
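System: NIH/3T3 fibroblasts plus reporter T. cruzi. Medium: DMEM plus 2% FBS. Probe or stimulus: 5000 reporter trypomastigotes per well. Compound: single 50 nL compound addition per well in DMSO. Incubation: co-culture of at least 90 h after 3 h attachment. Detection: GalScreen β-gal luminescence, detergent lysis, 60 min. Evaluation: parasite load inhibition, %.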
Calb FLC = affects C. albicans growth with fluconazole | AID 1979 | C. albicans CaCi-2 + fluconazole, Alamar Blue growth, 48 h | 300,000 compounds, 0.57% hits | growth inhibition, % (concentration not given with the values);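 active means growth inhibition above about 58% in most replicates, limit read from the data, passing the limit was not always enough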;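 further: all wells also contain fluconazole at 8 µg/ml as a sub-toxic cotreatment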
NALP3 yeast inh = blocks the NALP3 inflammasome reconstituted in yeast | Yeast reconstituted NLRP3/ASC/caspase-1, beta-gal luminescence, 24 h | inhibition, % at 10 µM | 330,000 compounds, 0.39% hits | AID 2825;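 active means inhibition of 50% or more; inactive means inhibition below 50%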
A number is an active result; – = inactive; ? = inconclusive; · = not tested or not shown.

SMILES | Lmaj promast | NALP1 inh | PolyA inhibitor | T cruzi repl | Calb FLC | NALP3 yeast inh
CC(C)Oc1ccc(CNC2CCOC(C)(C)C2)cc1 (configuration not stated) | 86.3 | – | – | – | – | –
Cc1cccc(NC(=O)CSc2nnc(-c3ccco3)c(-c3ccco3)n2)c1 | 68 | – | · | · | · | –
CC(C)c1c(C(=O)N/N=C/C=C/c2ccccc2)nnn1-c1nonc1N | · | – | – | – | – | –
COCCNCCCCOc1ccc(Br)cc1C | 100 | – | – | – | – | –
C=CCN(c1ccccc1)S(=O)(=O)c1ccc(Cl)c(C(=O)OCC(=O)N(C)C2CCS(=O)(=O)C2)c1 (configuration not stated) | – | – | – | – | – | –
CCOc1ccc(Nc2ncnc3ccc([N+](=O)[O-])cc23)cc1 | – | – | – | 58.6 | – | –
COC(=O)c1cc(OC)c(OC)cc1NC(=S)N1CCCC1 | 87.9 | – | – | – | – | –
COc1ccc(C(=O)/C=C/C(=O)N(CC(=O)NC2CCCCC2)CC2CCCO2)c(O)c1 (configuration not stated) | – | – | – | – | – | –
Cc1cccc(N2CCN(C(=O)c3ccccc3SCC(=O)N3CCCC3)CC2)c1C | · | · | · | · | · | –
COC(=O)C(C)N(C(=O)c1ccc(Cl)cc1)c1c(C)cccc1C (configuration not stated) | 87 | – | – | – | – | –
COc1ccc(CC2(CO)CCN(Cc3ccc4nsnc4c3)CC2)cc1 | 88 | – | – | – | – | –
O=C1CCN1C1(C(=O)NC2CCCCC2)CCCC1 | – | – | – | – | – | –
O=C1CN(C(=O)COC(=O)CNS(=O)(=O)/C=C/c2ccccc2)c2ccccc2N1 | – | 34 | – | – | – | –
O=C(O)CNS(=O)(=O)c1ccc2c(c1)Cc1cc(S(=O)(=O)NCC(=O)O)ccc1-2 | · | – | – | – | – | –
O=C(NCCc1ccccc1)C1CCN(C(=O)c2ccc(F)cc2)CC1 | · | – | – | – | – | –
CN(CC(=O)NCCc1ccc(S(N)(=O)=O)cc1)Cc1ccc(Cl)cc1Cl | · | – | – | – | – | –
C/C=C/c1ccc(OCC(=O)N(CCOC)c2c(N)n(CCCC)c(=O)[nH]c2=O)c(OC)c1 | · | · | – | – | – | –
C/C(N)=C(/C#N)C(=O)CSc1nc2ccccc2c(=O)n1CCCOC(C)C | 90 | – | – | – | – | –
CC1(C)c2ssc(=S)c2-c2ccccc2N1C(=O)CSC1=NCCS1 | – | – | – | – | – | –
Cc1ccc(C(c2nnnn2Cc2cccs2)N2CCN(C(=O)c3ccco3)CC2)cc1 (configuration not stated) | 58 | – | – | – | – | –
O=[N+]([O-])c1ccc(O)c(/C=N/Nc2ccc(Cl)nn2)c1 | 100 | – | – | 84 | 117 | –
CN(C)n1cnc2ccsc2c1=O | – | 30 | – | – | – | –
c1ccc(CNc2nc(NCc3ccccc3)c3ccccc3n2)cc1 | · | – | – | – | 80.4 | –
CC1(C)Cc2c(sc3c2c(=N)n(Cc2ccco2)c(=O)n3Cc2ccccc2)CO1 | 82.3 | – | – | – | – | –
N[C@@H](Cc1ccccc1)c1nnc(SC/C=C/c2ccccc2)o1 | · | · | – | – | – | –
SMILES | Lmaj promast | NALP1 inh | PolyA inhibitor | T cruzi repl | Calb FLC | NALP3 yeast inh
CCCCn1c(N)c(N(CCOC)C(=O)c2nn(CC)c(=O)c3ccccc23)c(=O)[nH]c1=O | · | · | – | – | – | –
CC(C)CCN1CCN(Cc2cccn2-c2ccc(Cl)cn2)CC1CCO (configuration not stated) | 73.4 | – | – | – | – | –
NS(=O)(=O)c1cccc(NC(=O)CN2CCC(Cc3ccccc3)CC2)c1 | – | – | – | – | – | –
CN(Cc1ccccc1)C(=O)C1CCCN(Cc2cccc(Cl)c2)C1 (configuration not stated) | – | – | – | 60 | – | –
CC1=CN2C(=N)/C(=C/c3cn(CCCOc4ccccc4C)c4ccccc34)C(=O)N=C2S1 | – | – | – | – | – | –
Cc1cccc(Cn2c(C(C)(C)C)cc3cccnc32)c1 | – | 48 | – | – | – | –
COCC1CCN(Cc2c(C(=O)N3CCN(C4CCCCC4)CC3)nc3ccccn23)C1 (configuration not stated) | · | – | – | – | – | –
CCOC(=O)c1cn(CC(=O)Nc2ccc(CC)cc2)nn1 | – | – | – | – | – | –
COc1ccc(-n2c(SC(C)C(=O)Nc3ccc(NC(C)=O)cc3)nc3ccccc3c2=O)cc1OC (configuration not stated) | · | – | – | – | – | –
CCOC(=O)C1CCN(S(=O)(=O)c2c(Cl)ccc3nonc23)CC1 | · | – | – | 64 | – | –
O=C(NCc1ccc(F)cc1)C(c1ccccc1)c1ccccc1 | · | – | – | – | – | –
FC(F)(F)c1cccc(NC(=S)NC(c2ccccc2)c2ccccc2)c1 | – | – | – | 60 | – | ·
CCCCCOc1ccc(Cn2ccnc2)cc1[N+](=O)[O-] | – | – | – | 62 | – | –
O=C(Nc1ccc(Cl)cc1)N1CCSc2ccccc21 | 90 | – | – | – | – | –
COc1cc(C)ccc1OCCOCCOc1ccccc1[N+](=O)[O-] | – | – | – | – | – | –
Cc1cc(C)c(-c2csc(NC(=O)COC(=O)c3ccc4c(c3)OCO4)n2)c(C)c1 | – | – | – | 55 | – | –
CC1CCN(C(=S)NC(=O)c2cccs2)CC1 | – | – | – | – | – | –
COc1cccc2c1O/C(=N\O)C(C(=O)Nc1ccc(C)cc1)C2 (configuration not stated) | · | – | – | – | – | –
COc1ccc(N2CCN(C(CNC(=O)C(=O)NCCCn3ccnc3)c3cccnc3)CC2)cc1 (configuration not stated) | – | – | – | 63 | – | –
CCOC(=O)c1sc(-c2ccccc2)cc1N | – | – | – | – | – | –
COC(=O)c1ccc(Cn2nc(-c3cc(C)ccc3C)ccc2=O)cc1 | · | – | – | – | – | –
CCOc1ccc(-c2noc(-c3ccncc3)n2)cc1OCC | 93 | – | – | – | – | –
CS(=O)(=O)c1cccc(C(=O)Nc2ccc(-c3nc4ccccc4[nH]3)cc2)c1 | · | – | – | – | – | –
Cc1cccc(CN2C(=O)CCSc3ccc(Cl)cc32)c1 | – | – | – | – | – | –
Cc1nn(Cc2ccc(F)cc2)c(Cl)c1/C=N/NC(=O)c1ccccc1 | – | – | – | 66.1 | ? | –
CC(C)(C)OC(=O)N1CCC(c2c(C(=O)NC3CC3)cnn2-c2ccc(Cl)cc2)CC1 | · | – | – | – | – | –
C=CCC[C@@H](Cc1ccc(F)cc1)C(=O)OCCNC(=O)[C@H](CC=C)CC(=O)NCCO | · | · | · | · | · | –
CCN(C(=O)CN1CCCCC1C)c1c(N)n(Cc2ccccc2)c(=O)[nH]c1=O (configuration not stated) | · | · | · | · | · | –
CCN(CC)C(=O)C1CCCN(C(=O)CCn2nnnc2CN2CCOCC2)C1 (configuration not stated) | · | – | – | – | – | –
